# Assay outcomes as filed in PubChem BioAssay.
# MT stabilize HCS: microtubule stabilizers in HeLa cells, primary screen, imaging, high-content imaging. HeLa tubulin immunostaining HCS, 24 h; share of cells brighter than vehicle mean+2SD. % tubulin-high responders, % at 10 µM. 200,000 tested, 0.83% active;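 active = plate Z-score above 3 for both tubulin-high and condensed-nucleus cell shares, with cell loss under 80%, at 10 µM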;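 note: anti alpha tubulin signal scored within the nucleus-defined area of each cell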
# HSV augment: enhancers of HSV replication in host cells, fold increase, host cell viability | HSV replication augmentation in cells | 220,000 tested, 0.005% active | maximum fold increase | AID 1956, 2009; in the data active = maximum fold increase above about 1.5; tested in PC3 cells
# L major viab: Leishmania major promastigote growth inhibition, primary screen | AID 1063, 2008 | Leishmania major promastigotes, resazurin fluorescence viability | 200,000 tested, 9% active | inhibition, % at 10 µM; in the data active = inhibition above about 50%;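 note: promastigotes grown with compound for 44 hours at 28 °C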
# Dynein cargo inh: inhibitors of GR-EGFP nuclear translocation, primary screen, dynein cargo transport inhibitor project, imaging, high-content, 3617.4 mouse cells | z-score, hits read low | 220,000 tested, 0.47% active | test concentration mostly 20 µM; stimulated with dexamethasone, 1 µM; active compounds read low | AID 1381, 2008;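 active = plate z-score of nuclear minus cytoplasmic receptor signal below a set negative limit, without overly bright fluorescence or cell loss, cut at about -3.5 in these data, passing the limit was not always enough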;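 note: z-score of nuclear minus cytoplasmic ring GR-EGFP intensity difference per well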
#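 Also added: dexamethasone, 1.0 µM final. Medium: tet-free, stripped-serum medium. Detection: fixed, Hoechst-stained cells imaged at 10x for EGFP. Read-out: nuclear-to-cytoplasmic GR-EGFP distribution per well. Times: induction 48 h, compound 1 h, agonist 30 min.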
# b-catenin transl: modulators of beta-catenin nuclear translocation, primary screen, imaging, HeLa cells, immunofluorescence, high-content; nuclear translocation activity, % at 5 µM; 190,000 tested, 0.3% active;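 active = nuclear translocation activity above 50% at 5 µM, with a well cell count of 50 or more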;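 note: per-cell ratio of nuclear to cytoplasmic median beta-catenin stain intensity; plate controls were DMSO negative control for no effect and GSK-3 inhibitor IX positive control for full effect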
#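 Test system: human HeLa cells, endogenous beta-catenin. Times: 24 h compound exposure, 37°C. Measured by: beta-catenin immunofluorescence imaging with DAPI.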
# Starred values were filed as active, the others as inactive; i = inactive; . = no result given. Sampled rows, rich in hits. Any-hit rate of the full collection: about 8.9%.
SMILES,MT stabilize HCS,HSV augment,L major viab,Dynein cargo inh,b-catenin transl
Cc1ccc(NC(=O)CSc2nc3nc(C)cc(C)c3c(=O)[nH]2)cc1,3,i,-17,-0.78,6
CCN(CC(=O)Nc1ccc([N+](=O)[O-])cc1OC)CC(=O)NC(C)(C)C,4,i,71*,1.5,-5
O=C(NC12CC3CC(CC(C3)C1)C2)c1ccc(-c2ccc(Cl)cc2)o1,2,i,92*,0.084,1
O=c1c2c([nH]c3ccccc13)CCCCCC2,3,i,64*,0.23,.
COc1ccccc1NC(=O)CN1CCN(CC(=O)Nc2ccc3c(c2)OCCO3)CC1,3,i,55*,0.13,0
CCCOC(=O)c1ccc(NC(=O)CCOc2ccccc2)cc1,2,i,31,-0.45,2
Cc1ccccc1NC(=S)NC1CC2CCC(C1)N2Cc1ccco1 (stereo unspecified),3,i,60*,2.6,-1
COc1ccc(C(=O)NC(C(=O)NCC(=O)Nc2c(C)cccc2C)C(C)C)cc1 (stereo unspecified),2,i,67*,0.49,0
O=C(NCCNC1CCC(c2ccccc2)CC1)c1cccs1 (stereo unspecified),3,i,94*,-0.12,0
COc1ccccc1NC(=O)N1CCc2[nH]c3ccc(Cl)cc3c2C1,20,i,95*,-0.5,-2
CCOc1cc(C(=O)Nc2nnc(CC)s2)ccc1OCC(=O)N1CCOCC1,2,i,-6,-0.95,0
COC(=O)/C=C1/N/C(=N\c2nc(C)cc(C)n2)N(c2cccc(C)c2)C1=O,7,i,10,-0.64,2
CCc1cc2c(=O)c(-c3cnn(-c4ccccc4)c3)c(C)oc2cc1OCC(=O)Nc1ccc(F)c(F)c1,5,i,53*,-0.55,.
O=C1Cc2ccccc2Sc2c(OCCN3CCCCC3)cccc21,4,i,100*,-0.091,0
COc1ccc(C(O)C(CN2CCOCC2)c2ccccc2)cc1 (stereo unspecified),5,i,89*,-0.31,-1
COC(=O)c1ccc(NC(=O)COc2ccc(C3C(C#N)=C(N)Oc4c3ccc3ccccc43)cc2OC)cc1 (stereo unspecified),4,i,95*,2.3,-2
CCOC(=O)N1CCC(NC(=O)CC(NS(=O)(=O)c2ccc(C)cc2)c2ccco2)CC1 (stereo unspecified),4,i,-9,-0.45,.
CCCOc1ccc(C(=O)NNC(=S)NC(C)=O)cc1,5,i,97*,1.9,0
O=C(/C=C/c1cccc([N+](=O)[O-])c1)c1ccc2c(c1)OCCO2,2,i,98*,-2.5,-3
CCCCCCCCn1c2c(c(=N)c3ccccc31)CCC2,6,i,100*,-1.1,4
C=CCN(CC=C)S(=O)(=O)c1ccc(NC(=S)NC(=O)Cc2ccc(OC)cc2)cc1,2,i,62*,3.4,0
CN(C)c1ccc(-c2nnn(CC(=O)Nc3ccc4c(c3)OCCO4)n2)cc1,4,i,-3,-0.79,0
Oc1ccccc1-c1nc(N2CCCC2)c2ccccc2n1,i,i,0,0.32,.
COc1cccc(-n2nnc3c(=O)n(CC(=O)N4CCCc5ccccc54)cnc32)c1,4,i,71*,-0.098,-1
COc1ccc(NC(=O)Nc2ccccn2)cc1OC,.,i,.,0.3,1
SMILES,MT stabilize HCS,HSV augment,L major viab,Dynein cargo inh,b-catenin transl
Cc1ccc(NC(=O)C(OC(=O)c2cc(C)oc2C)c2ccccc2)cc1 (stereo unspecified),2,i,52*,0.4,-1
CCOC(=O)c1ccc(N=c2sc(C(=O)OC)cc(=O)n2C2CC2)cc1,2,i,11,-0.46,.
COc1cc(OC)cc(N(C(=O)C2COc3ccccc3O2)C(C(=O)NC2CCCCC2)c2ccc(O)cc2)c1 (stereo unspecified),8,i,64*,-0.043,-2
CCNC(=O)COC(=O)c1cc(C)nc2ccccc12,4,i,-4,0.18,-1
O=C(C(=O)N1CCN(c2cccc(Cl)c2)CC1)N1CCCCC1,5,i,6,2.7,-1
O=C(Nc1ncc(Cc2cccc([N+](=O)[O-])c2)s1)c1ccco1,4,i,8,-0.24,0
COc1ccc(Nc2c(-c3ccc(C)cc3)nc3cnccn23)cc1,2,i,4,-1.4,-3
N#Cc1c(-n2cccc2C=O)sc2c1CCCC2,3,i,52*,1.4,0
CCOc1ccccc1NC(=O)COC(=O)CC(NC(N)=O)c1ccc(Cl)cc1 (stereo unspecified),2,i,-2,0.59,0
Cc1cccc(Cn2ccc(NC(=O)c3ccc4c(c3)OCO4)n2)c1,2,i,60*,-0.18,.
O=S(=O)(c1ccccc1)c1cnn2c(C(F)(F)F)cc(-c3ccc(F)cc3)nc12,0,i,25,-0.49,.
CCC(C)Sc1nnc(CNC(=O)C23CC4CC(CC(C4)C2)C3)n1C1CCCCC1 (stereo unspecified),3,.,21,-1.1,-3
COc1cc(/C=N/NC(N)=O)ccc1OCC(=O)Nc1ccc(C)c(C)c1,2,i,-6,-0.67,1
CCOC(=O)CNS(=O)(=O)c1cc(-c2n[nH]c(=O)c3ccccc23)ccc1C,6,i,5,-0.38,-4
Cc1cc(/C=C2\SC(=Nc3ccc(F)cc3)NC2=O)c(C)n1-c1ccc(S(N)(=O)=O)cc1,14,i,57*,0.15,160*
O=C(Cc1ccc(Cl)cc1)Nc1cccc(S(=O)(=O)Nc2ccccc2F)c1,2,i,69*,-0.56,1
O=C(NCc1ccco1)C1CC(c2ccccc2O)=NO1 (stereo unspecified),8,i,-4,-0.53,6
Cc1ccc(S(=O)(=O)c2c(C)cc(C)nc2Cl)cc1,1,i,-3,-0.14,2
Cc1ccc(NC(=O)c2nc[nH]c2C(=O)Nc2ccc(C)cc2)cc1,3,i,-5,-0.035,-2
